Experimental findings from PubChem BioAssay are described below.

The nature of assay [1]: Her2 expression decrease, cell viability multiplex – SKBR3 breast tumor cells, AlphaScreen, ATP viability, primary screen (AID 461;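 active = Her2 level under about 52% in both replicate screens, with viability over 70% of control, limit read from the data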;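 for Her2 level: lower value means less Her2 protein in the cells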;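 for viability: percent of carrier control wells set as 100% viability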). The note with it: SKBR3 Her2 protein level, 18-24 h, measured here: SKBR3 viability, ATP luminescence, at 10 µM.
In assay [2] the target is Receptor tyrosine-protein kinase erbB-2 (Homo sapiens) (UniProt P04626). The description is as above. The note with it: 18-24 h, at 10 µM, stronger effect = lower value.
Receptor tyrosine-protein kinase erbB-2 (Homo sapiens), sequence (P04626 whole entry, looked up): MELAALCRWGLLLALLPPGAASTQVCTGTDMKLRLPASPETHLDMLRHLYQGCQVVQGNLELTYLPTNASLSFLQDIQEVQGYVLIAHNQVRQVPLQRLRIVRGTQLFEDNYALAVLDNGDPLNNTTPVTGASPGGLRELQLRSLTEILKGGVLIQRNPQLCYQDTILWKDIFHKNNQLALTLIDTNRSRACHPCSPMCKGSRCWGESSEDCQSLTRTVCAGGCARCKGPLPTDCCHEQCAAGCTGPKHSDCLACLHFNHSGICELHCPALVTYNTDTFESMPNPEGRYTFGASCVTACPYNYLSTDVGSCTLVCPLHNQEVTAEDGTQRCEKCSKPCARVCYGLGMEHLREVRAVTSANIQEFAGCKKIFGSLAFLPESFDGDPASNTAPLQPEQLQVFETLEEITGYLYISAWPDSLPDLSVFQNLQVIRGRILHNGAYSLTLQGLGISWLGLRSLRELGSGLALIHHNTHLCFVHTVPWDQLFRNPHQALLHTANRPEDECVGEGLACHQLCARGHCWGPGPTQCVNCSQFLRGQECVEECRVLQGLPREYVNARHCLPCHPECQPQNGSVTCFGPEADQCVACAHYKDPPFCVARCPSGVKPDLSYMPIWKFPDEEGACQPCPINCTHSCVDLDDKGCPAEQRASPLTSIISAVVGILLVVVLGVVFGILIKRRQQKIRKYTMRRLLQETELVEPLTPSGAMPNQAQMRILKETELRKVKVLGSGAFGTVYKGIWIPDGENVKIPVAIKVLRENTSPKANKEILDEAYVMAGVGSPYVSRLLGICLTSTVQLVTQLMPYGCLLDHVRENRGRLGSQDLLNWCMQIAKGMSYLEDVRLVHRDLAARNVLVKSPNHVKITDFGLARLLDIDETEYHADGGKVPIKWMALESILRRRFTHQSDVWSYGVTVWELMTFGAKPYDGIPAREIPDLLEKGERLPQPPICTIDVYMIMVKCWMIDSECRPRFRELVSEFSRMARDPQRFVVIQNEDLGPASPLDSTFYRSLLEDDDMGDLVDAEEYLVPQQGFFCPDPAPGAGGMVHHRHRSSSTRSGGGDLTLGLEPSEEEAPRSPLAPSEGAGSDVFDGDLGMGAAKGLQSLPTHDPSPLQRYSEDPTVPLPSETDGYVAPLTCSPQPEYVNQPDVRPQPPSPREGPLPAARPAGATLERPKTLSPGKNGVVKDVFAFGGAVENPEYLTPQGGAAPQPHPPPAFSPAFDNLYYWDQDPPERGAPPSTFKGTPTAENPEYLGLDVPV
Assay [3] can be described thus: reduced viability of SK-BR-3 breast cancer cells – cell-based, 24 h, human, pilot screen (AID 572;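 active = viability at or below 10% of carrier control in both of two separate runs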;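 note: compound exposure lasted between 18 and 24 h rather than exactly 24 h; 100% = carrier-treated control wells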). The note with it: SK-BR-3 viability, CellTiter-Glo luminescence, at 10 µM, stronger effect = lower value.
Assay [4] is described as follows: HUVEC growth inhibition – cell-based, human, primary screen (AID 575;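 active = viability at or below 30% in both replicate assays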;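 note: 100% = median of untreated cell wells with 0.1% DMSO on each plate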). The note with it: HUVEC proliferation, CellTiter-Glo luminescence, 72 h; at 10 µM; stronger effect = lower value. The essentials:
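Test system: primary human umbilical vein endothelial cells; medium: endothelial basal medium with 2% FBS plus growth supplements; dosing: 10 µM compound only; times: 72 h treatment at 37 °C; signal: CTG luminescence; read-out: % viability relative to median vehicle-well signal on each plate; control set: vehicle and MePR control wells; plate: 384-well, collagen-coated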

Assay [5] can be described thus: H69AR cell proliferation blockers – human, duplicate replicates, primary screen (AID 580).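 Note: 100% = mean luminescence of untreated wells and 0% = no signal.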 The conditions noted are these: H69AR lung tumor cells viability, ATP luminescence, 72 h; at 10 µM; stronger effect = lower value.
The nature of assay [6]: MRP1 drug-resistance reversers in H69AR cells – cell-based, doxorubicin co-treatment, pilot screen (AID 601;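 active = viability loss from added drug above about 55%, and viability with drug at most 40%, in both replicates, limit read from the data, passing the limit was not always enough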). The note with it: CellTiter-Glo, 72 h, at 10 µM; for differential viability (reversal): stronger effect = higher value.
The nature of assay [7]: yeast transport mutant growth inhibition pilot in 384-well plates, post-Golgi transport modulator project (AID 636; in the data active = inhibition above about 31%). The conditions noted are these: absorbance 615 nm, about 18 h, stronger effect = higher value.
Assay [8] can be described thus: growth suppression of yeast trafficking mutant, preliminary HTS, modulators of trafficking downstream of Golgi apparatus project, 1536-format plate, OD 615 nm (AID 637; in the data active = inhibition above about 30%). The note with it: yeast transport mutant growth, absorbance 615 nm, 18 h; stronger effect = higher value.
Where [9] appears, read: H69AR cells + 2 uM doxorubicin, measured here: viability with 2 uM doxorubicin, stronger effect = lower value.
Setting [10] is: H69AR cells, compound alone cytotoxicity.

Each structure is given as a SMILES string. Activity calls are given as the source filed them.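 Rule for the calls, unless noted: active = viability at or under a set limit in both replicates, limit being median viability minus 3 SD (cut at about 48% in these data, passing the limit was not always enough); inconclusive = at or under the limit in just one replicate; inactive = at or above the limit in both replicates.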

As for `COc1ccc(C(NC(=O)C(C)(C)C)NC(=O)C(C)(C)C)cc1`, the viability in assay [1] is 86%; in assay [3] it was 86% (inactive); in assay [4], 111% (inactive); in assay [5], 91.7% (inactive); in assay [6] (setting [9]), 85.5%; in assay [6] (setting [10]), 91.7%. Further, in assay [2], the Her2 level is 99.5% (inactive). In addition, the differential viability (reversal) in assay [6] (H69AR cells + 2 uM doxorubicin) was 6.21% (inactive). The inhibition in assay [7] is -5.32% (inactive); in assay [8] it was -0.32% (inactive).
`O=c1oc2ccccc2c2nccnc12`: the viability in assay [1] is 93.5%; in assay [3], 93.5% (inactive); in assay [4], 103% (inactive); in assay [5], 96.5% (inactive); in assay [6] (setting [9]), 91.4%; in assay [6] (setting [10]), 96.5%. The Her2 level in assay [2] is 115% (inactive). Moreover, the differential viability (reversal) in assay [6] (H69AR cells + 2 uM doxorubicin) is 5.08% (inactive). Besides, the inhibition was -0.13% (inactive) in assay [7] and -9.5% (inactive) in assay [8].
`CCCC(=O)OCCn1c(Br)nc2c1c(=O)[nH]c(=O)n2C`: the viability was 98.5% in assay [1]; 98.5% (inactive) in assay [3]; 89.4% (inactive) in assay [4]; 93.5% (inactive) in assay [5]; 88.2% in assay [6] (setting [9]); 93.5% in assay [6] (setting [10]). For the same compound, in assay [2], the Her2 level was 86.5% (inactive). In assay [6] (H69AR cells + 2 uM doxorubicin), the differential viability (reversal) is 5.21% (inactive). Also, the results for the inhibition in assay [7] and in assay [8] were -1.47% (inactive) and 1.45% (inactive), respectively.
With `Cc1ccc2[nH]cc(C(=O)CN3CCC4(CC3)OCCO4)c2c1`, the viability was 106% in assay [1]; 106% (inactive) in assay [3]; 104% (inactive) in assay [4]; 92.2% (inactive) in assay [5]; 90.5% in assay [6] (setting [9]); 92.2% in assay [6] (setting [10]). Further, the Her2 level in assay [2] is 90% (inactive). Besides, in assay [6] (H69AR cells + 2 uM doxorubicin), the differential viability (reversal) is 1.75% (inactive). Besides, the inhibition in assay [7] is -4.13% (inactive); in assay [8], -1.48% (inactive).
Consider `CC1CC(=O)C2=C(C1)OC(N)=C(C#N)C2c1coc2ccccc2c1=O` (stereo not given), for which the viability was 108% in assay [1]; 108% (inactive) in assay [3]; 95.1% (inactive) in assay [4]; 97.3% (inactive) in assay [5]; 86.7% in assay [6] (setting [9]); 97.3% in assay [6] (setting [10]). The Her2 level in assay [2] is 88.5% (inactive). In addition, the differential viability (reversal) in assay [6] (H69AR cells + 2 uM doxorubicin) is 10.6% (inactive). The inhibition in assay [7] is -7.33% (inactive); in assay [8] it was 2.26% (inactive).
Regarding `COc1ccccc1N1C(=O)CC(Sc2nc(C)cc(C)n2)C1=O` (stereo not given), the viability was 87% in assay [1]; 87% (inactive) in assay [3]; 102% (inactive) in assay [4]; 83.4% (inactive) in assay [5]; 92.7% in assay [6] (setting [9]); 83.4% in assay [6] (setting [10]). Further, the Her2 level in assay [2] is 96.5% (inactive). For the same compound, in assay [6] (H69AR cells + 2 uM doxorubicin), the differential viability (reversal) is -9.3% (inactive). Also, the inhibition in assay [7] was -5.84% (inactive); in assay [8], -7.21% (inactive).
In the case of `CC(=O)N1CCN=C1SCc1c(F)cccc1Cl`, the viability in assay [1] was 102%; in assay [3] it was 102% (inactive); in assay [4], 73.1% (inactive); in assay [5] it was 78.8% (inactive); in assay [6] (setting [9]), 83.8%; in assay [6] (setting [10]), 78.8%. In addition, in assay [2], the Her2 level was 105% (inactive). Besides, the differential viability (reversal) in assay [6] (H69AR cells + 2 uM doxorubicin) is -5.06% (inactive). Also, the inhibition in assay [7] is 3.85% (inactive); in assay [8], -1% (inactive).
Regarding `CCOC(=O)C1=C(C)N=c2s/c(=C\c3cccn3C)c(=O)n2C1c1cccc(OC)c1OC` (stereo not given), the viability was 89% in assay [1]; 89% (inactive) in assay [3]; 75.7% (inactive) in assay [4]; 87.4% (inactive) in assay [5]; 89% in assay [6] (setting [9]); 87.4% in assay [6] (setting [10]). Moreover, the Her2 level in assay [2] was 87% (inactive). The differential viability (reversal) in assay [6] (H69AR cells + 2 uM doxorubicin) is -1.62% (inactive). The inhibition in assay [7] is -1.56% (inactive); in assay [8], -2.13% (inactive).
Turning to `c1ccc2c(c1)CC(N1CCCCC1)c1ccccc1N2` (stereo not given), the viability in assay [1] is 79.5%; in assay [3], 79.5% (inactive); in assay [4], 90.1% (inactive); in assay [5] it was 91.5% (inactive); in assay [6] (setting [9]) it was 86.8%; in assay [6] (setting [10]) it was 91.5%. The Her2 level in assay [2] is 91% (inactive). The differential viability (reversal) in assay [6] (H69AR cells + 2 uM doxorubicin) is 4.69% (inactive). The results for the inhibition in assay [7] and in assay [8] were -1.82% (inactive) and -3.93% (inactive), respectively.
For the compound `CC(C)(C)C1CCc2[nH]nc(C(=O)O)c2C1` (stereo not given), the viability in assay [1] is 104%; in assay [3] it was 104% (inactive); in assay [4], 92.3% (inactive); in assay [5], 98% (inactive); in assay [6] (setting [9]), 95%; in assay [6] (setting [10]), 98%. In addition, the Her2 level in assay [2] was 86.5% (inactive). Moreover, in assay [6] (H69AR cells + 2 uM doxorubicin), the differential viability (reversal) was 3% (inactive). In addition, the inhibition in assay [7] is -2.43% (inactive); in assay [8], 1.11% (inactive).
As for `CCN(CC)c1ccc(-c2c(C#N)c(N)nc(OC)c2C#N)cc1`, the viability in assay [1] is 75.5%; in assay [3], 75.5% (inactive); in assay [4], 81.3% (inactive); in assay [5], 79.4% (inactive); in assay [6] (setting [9]) it was 83.5%; in assay [6] (setting [10]), 79.4%. The Her2 level in assay [2] is 88.5% (inactive). Besides, in assay [6] (H69AR cells + 2 uM doxorubicin), the differential viability (reversal) was -4.16% (inactive). Besides, the inhibition is -1.17% (inactive) in assay [7] and -8.36% (inactive) in assay [8].
Regarding `CC(=O)c1cn(CC(=O)NCc2ccc3c(c2)OCO3)c2ccccc12`, the viability was 102% in assay [1]; 102% (inactive) in assay [3]; 98.4% (inactive) in assay [4]; 99% (inactive) in assay [5]; 92.2% in assay [6] (setting [9]); 99% in assay [6] (setting [10]). The Her2 level in assay [2] was 93% (inactive). In addition, the differential viability (reversal) in assay [6] (H69AR cells + 2 uM doxorubicin) was 6.8% (inactive). In addition, the results for the inhibition in assay [7] and in assay [8] were -9.32% (inactive) and 3.65% (inactive), respectively.
On to `CN(C)S(=O)(=O)c1ccc(S(=O)(=O)Nc2ccc3c(c2)oc2ccccc23)cc1`, for which the viability in assay [1] was 79.5%; in assay [3], 79.5% (inactive); in assay [4] it was 59.2% (inactive); in assay [5], 73.2% (inactive); in assay [6] (setting [9]) it was 76.1%; in assay [6] (setting [10]) it was 73.2%. The Her2 level in assay [2] is 97% (inactive). The differential viability (reversal) in assay [6] (H69AR cells + 2 uM doxorubicin) is -2.9% (inactive). In addition, the inhibition in assay [7] is 2.11% (inactive); in assay [8] it was -3.64% (inactive).
Consider `COC(=O)Nc1ccc(C)cc1NC(=O)OC`, for which the viability is 86.5% in assay [1]; 86.5% (inactive) in assay [3]; 96.4% (inactive) in assay [4]; 107% (inactive) in assay [5]; 99.5% in assay [6] (setting [9]); 107% in assay [6] (setting [10]). Moreover, the Her2 level in assay [2] is 102% (inactive). The differential viability (reversal) in assay [6] (H69AR cells + 2 uM doxorubicin) is 7.78% (inactive). Moreover, the inhibition is 0.67% (inactive) in assay [7] and -6.61% (inactive) in assay [8].

As a reminder, the viability is a read-out of living cells in per cent, often relative to untreated cells. As a reminder, the inhibition is the drop in the measured response relative to a control, in per cent.
